Experimental data pooled from the literature.
Compare with care: the assays were run in different laboratories.
Target: Dual specificity protein kinase CLK3 (CLK3, Homo sapiens, UniProt P49761)

| Structure (SMILES) | test | setting | measurement | value |
| --- | --- | --- | --- | --- |
| C[C@H]1CC[C@H](n2c3cnccc3c3cnc(Nc4ccc5c(n4)CCN(C(=O)CO)C5)nc32)CC1 | cell-free assay | 1 µM | remaining signal | 100% |
| C1=C/COCc2cc(ccc2OCCN2CCCC2)Nc2nccc(n2)-c2cccc(c2)COC/1 | binding | 0.1 µM | remaining binding | 100% |
| C=CC(=O)N1CCC([C@@H]2CCNc3c(C(N)=O)c(-c4ccc(Oc5ccccc5)cc4)nn32)CC1 | enzyme activity, inhibitor | 1 µM | inhibition | 16% |
| Cc1cc(O)c(-c2ccc([C@@H](C)CN(C)C)cc2)c2c1[nH]c(=O)c1sccc12 | enzyme activity, inhibitor | 0.1 µM | inhibition | -13.2% |
| CN1CCN(C(=O)c2ccc(NC(=O)Nc3ccc(N(C)c4ccnc(Nc5ccc(CS(C)(=O)=O)cc5)n4)cc3)cc2)CC1 | binding | 1 µM | remaining binding | 95% |
| C=CC(=O)N1CCC[C@@H](n2nc(-c3ccc(Oc4ccccc4)cc3)c3c(N)ncnc32)C1 | enzyme activity, inhibitor | 1 µM | inhibition | 23% |
| CC(C)S(=O)(=O)c1ccc2nccc(Nc3ccc4sc(C5CCCC5)nc4c3)c2c1 | enzyme activity, inhibitor | 1 µM | activity vs control | 110% |
| CCCCC(=O)Nc1ccc(-c2ccc3ncn(CCC)c(=O)c3c2)cn1 | binding, competition with immobilised ligand | 0.5 µM | remaining binding | 78% |
